The target of test [1] is T1, Polyunsaturated fatty acid 5-lipoxygenase (Homo sapiens, UniProt P09917).
T1 sequence (P09917 whole entry): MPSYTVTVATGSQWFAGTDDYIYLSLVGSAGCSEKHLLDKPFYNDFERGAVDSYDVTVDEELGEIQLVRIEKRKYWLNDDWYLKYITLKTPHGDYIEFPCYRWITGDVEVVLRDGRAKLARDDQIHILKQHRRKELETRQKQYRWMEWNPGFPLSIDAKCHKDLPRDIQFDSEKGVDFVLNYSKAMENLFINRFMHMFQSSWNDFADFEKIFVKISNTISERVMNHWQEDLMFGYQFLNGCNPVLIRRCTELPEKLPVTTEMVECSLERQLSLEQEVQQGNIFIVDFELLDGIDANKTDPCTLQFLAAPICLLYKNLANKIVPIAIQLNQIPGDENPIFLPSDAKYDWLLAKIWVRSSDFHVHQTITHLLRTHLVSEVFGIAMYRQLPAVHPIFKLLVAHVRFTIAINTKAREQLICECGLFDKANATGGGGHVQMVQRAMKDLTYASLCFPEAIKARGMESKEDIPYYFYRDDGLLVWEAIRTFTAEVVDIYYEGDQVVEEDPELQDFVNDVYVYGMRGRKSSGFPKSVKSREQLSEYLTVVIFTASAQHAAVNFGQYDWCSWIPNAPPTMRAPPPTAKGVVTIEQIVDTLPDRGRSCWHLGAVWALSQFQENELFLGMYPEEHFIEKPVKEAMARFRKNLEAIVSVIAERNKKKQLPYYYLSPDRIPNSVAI
Briefly: Inhibition of human neutrophil 5-lipoxygenase.

Test [2] deals with T2, Cyclooxygenase (Homo sapiens, UniProt P35354+P23219). As to the kind of experiment: Inhibition of human platelet Prostaglandin G/H synthase.
Test [3] deals with T3, Polyunsaturated fatty acid 5-lipoxygenase (Homo sapiens) (UniProt P09917).
T3 sequence (whole entry): T1 sequence (P09917 whole entry)
As to the kind of experiment: Inhibition of lipoxygenase at the concentration of 1 uM. An outline of the steps:
(§1)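 5-LO activity measured in human peripheral blood leukocytes. Percent inhibition at a single test concentration is compared with untreated control, with significance by ANOVA and Tukey's multiple comparisons test (p < 0.05).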

A short description of test [4]: Inhibition of human platelet Prostaglandin G/H synthase at the concentration of 10 uM. An outline of the steps: (§2)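 CO activity measured in human platelets. Percent inhibition at a single test concentration is compared with untreated control, with significance by ANOVA and Tukey's multiple comparisons test (p < 0.05).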
Test [5] addresses T2, Cyclooxygenase. Briefly: Inhibition of human platelet Prostaglandin G/H synthase at the concentration of 1 uM. The essentials:
as §2

Test [6] addresses T3, Polyunsaturated fatty acid 5-lipoxygenase (Homo sapiens). Briefly: Inhibition of human neutrophil 5-lipoxygenase at the concentration of 1 uM. An outline of the steps:
as §1

The target is the same in test [7]. Briefly: Inhibition of human neutrophil 5-lipoxygenase at the concentration of 0.1 uM. The essentials: as §1

For 40 compounds, IC50 and inhibition results are on record in ChEMBL document CHEMBL1124816, “Effect of structure on potency and selectivity in 2,6-disubstituted 4-(2-arylethenyl)phenol lipoxygenase inhibitors” (J Med Chem, 1990).

As to `Cc1cc(/C=C/c2cccnc2)cc(C)c1O`, the IC50 (usually the concentration that gives 50% inhibition) in test [1] came out at 0.37 µM; at Cyclooxygenase [2], 11 µM.
Turning to `Cc1cc(/C=C2\CCOC2=O)cc(C)c1O`, the concentration for half-maximal inhibition (IC50) in test [1] was above 1 µM; on Cyclooxygenase [2] it was above 10 µM. Moreover, the values for the inhibition (in test [3]; in test [4]; against Cyclooxygenase [5]) were 1%, 0% and 0%, respectively.
As to `CC(C)c1cc(/C=C/c2ccc(F)cc2)cc(C(C)C)c1O`, the concentration for half-maximal inhibition (IC50) in test [1] is above 1 µM; on Cyclooxygenase [2], below 10 µM. In addition, the inhibition (usually the share of the control response that was lost under treatment) in test [3] was found to be 40%; in test [4] it was 74%; at Cyclooxygenase [5], 12%.
Regarding `Cc1cc(Cc2cccnc2)cc(C)c1O`, the values for the concentration for half-maximal inhibition (IC50) (in test [1]; on Cyclooxygenase [2]) were above 1 µM and above 10 µM, respectively. The inhibition in test [6] amounted to 5%; in test [4], 7%; at Cyclooxygenase [5] it was 0%.
As for `Cc1cc(CCC(=O)c2ccc(F)cc2)cc(C)c1O`, the IC50 in test [1] was above 1 µM; against Cyclooxygenase [2], below 10 µM. Moreover, the inhibition in test [6] was 44%; in test [4], 80%; on Cyclooxygenase [5] it was 29%.
As to `Cc1cc(/C=C/c2cccc(C(=O)O)c2)cc(C)c1O`, the values for the IC50 (in test [1]; on Cyclooxygenase [2]) were above 1 µM and above 10 µM, respectively. In addition, the inhibition (in test [3]; in test [4]; at Cyclooxygenase [5]) was 0% in each case.
As to `Cc1cc(CCc2cccs2)cc(C)c1O`, the figures for the IC50 (in test [1]; on Cyclooxygenase [2]) were below 1 µM and 0.11 µM, respectively. Moreover, the inhibition in test [7] came to 11%; in test [6] it was 67%.
As to `Cc1cc(C(=O)c2cccs2)cc(C)c1O`, the figures for the IC50 (in test [1]; at Cyclooxygenase [2]) were above 1 µM and below 1 µM, respectively. Further, the inhibition in test [6] was 1%; in test [4], 90%; against Cyclooxygenase [5], 60%.
Consider `CC(C)(C)c1cc(C(=O)c2cccs2)cc(C(C)(C)C)c1O` [PRIFELONE], for which the IC50 in test [1] turned out to be 4.8 µM; against Cyclooxygenase [2] it was 0.0057 µM.
Take `Cc1cc(/C=C/c2ccccc2OCc2ccccc2)cc(C)c1O`: the IC50 in test [1] is below 1 µM; on Cyclooxygenase [2] it was ~ 1 uM. Moreover, the inhibition came to 18% in test [7], 95% in test [6], 92% in test [4] and 45% at Cyclooxygenase [5].
For `C/C(=C\c1cc(C)c(O)c(C)c1)c1ccc(F)cc1`, the IC50 in test [1] is 0.43 µM; on Cyclooxygenase [2], 0.63 µM.
On to `Cc1ccc(/C=C/c2cc(C)c(O)c(C)c2)s1`, for which the IC50 in test [1] was below 1 µM; on Cyclooxygenase [2], 0.78 µM. In addition, the inhibition in test [7] was found to be 26%; in test [6], 87%.
In the case of `CC(C)(C)c1cc(/C=C2\CCOC2=O)cc(C(C)(C)C)c1O`, the IC50 against Cyclooxygenase [2] was found to be 0.11 µM.
As to `CCc1ccc(/C=C/c2cc(C)c(O)c(C)c2)cc1`, the IC50 in test [1] turned out to be 0.59 µM; against Cyclooxygenase [2], 0.51 µM.
In the case of `Cc1cc(C(=O)/C=C/c2cccs2)cc(C)c1O`, the IC50 in test [1] was above 1 µM; at Cyclooxygenase [2], below 10 µM. Besides, the figures for the inhibition (in test [3]; in test [4]; at Cyclooxygenase [5]) were 0%, 82% and 25%, respectively.
Regarding `CC(C)c1cc(/C=C/c2cccs2)cc(C(C)C)c1O`, the 50% inhibitory concentration (IC50) (in test [1]; against Cyclooxygenase [2]) was below 1 µM each time. In addition, the inhibition in test [7] stood at 14%; in test [6], 94%.
As for `Cc1cc(/C=C/c2ccccc2)cc(C)c1O`, the IC50 in test [1] is 0.1 µM; against Cyclooxygenase [2], 4.2 µM.
For `COc1cc(/C=C/c2cccs2)cc(F)c1O`, the IC50 is below 1 µM in test [1] and below 10 µM against Cyclooxygenase [2]. The inhibition in test [7] is 31%; in test [6] it was 89%; in test [4], 97%; at Cyclooxygenase [5] it was 42%.
On to `CC(C)c1cc(/C=C/c2cccnc2)cc(C(C)C)c1O`, for which the figures for the IC50 (in test [1]; against Cyclooxygenase [2]) were 0.2 µM and below 10 µM, respectively.
Turning to `COc1cc(/C=C/c2cccs2)cc(OC)c1O`, the results for the IC50 (in test [1]; against Cyclooxygenase [2]) were around 0.1 µM and below 10 µM, respectively. Further, the inhibition in test [7] is 52%; in test [6], 93%; in test [4], 86%; against Cyclooxygenase [5], 1%.
`Cc1cc(/C=C/c2cccs2)cc(Cl)c1O`: the IC50 was below 1 µM in test [1] and 0.23 µM against Cyclooxygenase [2]. Also, the inhibition in test [7] amounted to 29%; in test [6], 93%.
Consider `Cc1cc(/C=C/c2ccc(Cl)s2)cc(C)c1O`, for which the IC50 in test [1] is below 1 µM; against Cyclooxygenase [2], 1.3 µM. For the same compound, the inhibition in test [7] worked out at 32%; in test [6], 92%.
In the case of `CCCCOc1ccc(/C=C/c2cc(C)c(O)c(C)c2)cc1`, the IC50 in test [1] was around 1 µM; on Cyclooxygenase [2], below 10 µM. The inhibition in test [7] worked out at 7%; in test [6], 53%; in test [4] it was 67%; at Cyclooxygenase [5] it was 32%.
Turning to `Cc1cc(/C=C/c2ccc(C(=O)O)cc2)cc(C)c1O`, the IC50 in test [1] was above 1 µM; on Cyclooxygenase [2], above 10 µM. Besides, the inhibition (in test [3]; in test [4]; at Cyclooxygenase [5]) was 0% each time.
On to `CCc1cc(/C=C/c2cccs2)cc(CC)c1O`, for which the values for the IC50 (in test [1]; at Cyclooxygenase [2]) were around 0.1 µM and below 10 µM, respectively. The inhibition in test [7] worked out at 52%; in test [6] it was 89%; in test [4], 96%; against Cyclooxygenase [5], 39%.
For `CCc1cc(/C=C/c2ccc(OC)cc2)cc(CC)c1O`, the 50% inhibitory concentration (IC50) was below 1 µM in test [1] and below 10 µM on Cyclooxygenase [2]. Further, the inhibition in test [7] worked out at 15%; in test [6], 90%; in test [4], 80%; at Cyclooxygenase [5] it was 33%.
On to `COc1ccccc1/C=C/c1cc(C)c(O)c(C)c1`, for which the figures for the IC50 (in test [1]; against Cyclooxygenase [2]) were 0.1 µM and 1.1 µM, respectively.
Regarding `Cc1cc(/C=C/C(=O)c2cccs2)cc(C)c1O`, the values for the IC50 (in test [1]; against Cyclooxygenase [2]) were above 1 µM and below 10 µM, respectively. The values for the inhibition (in test [3]; in test [4]; at Cyclooxygenase [5]) were 22%, 82% and 37%, respectively.
For `Cc1cc(/C=C/c2ccc(Cl)cc2)cc(C)c1O`, the IC50 in test [1] is 0.17 µM; on Cyclooxygenase [2], 0.75 µM.
With `Cc1cc(/C=C/C(=O)c2ccc(F)cc2)cc(C)c1O`, the values for the IC50 (in test [1]; against Cyclooxygenase [2]) were above 1 µM and below 10 µM, respectively. Moreover, the inhibition was 33% in test [3], 71% in test [4] and 43% on Cyclooxygenase [5].
As for `C=CCc1cc(/C=C/c2cccs2)cc(C)c1O`, the IC50 was determined as 0.065 µM in test [1] and 0.73 µM against Cyclooxygenase [2].
Turning to `Cc1ccc(C)c(/C=C/c2cc(C)c(O)c(C)c2)c1`, the IC50 was 0.24 µM in test [1] and 1.3 µM on Cyclooxygenase [2].
For the compound `COc1ccc(/C=C/c2cc(C(C)(C)C)c(O)c(C(C)(C)C)c2)cc1`, the IC50 is above 1 µM in test [1] and above 10 µM at Cyclooxygenase [2]. Moreover, the results for the inhibition (in test [6]; in test [4]; on Cyclooxygenase [5]) were 0%, 5% and 0%, respectively.
`Cc1cc(/C=C/c2cccs2)cc(F)c1O`: the IC50 (in test [1]; on Cyclooxygenase [2]) was below 1 µM in each case. The inhibition amounted to 18% in test [7], 90% in test [6], 95% in test [4] and 72% at Cyclooxygenase [5].
As for `CC(C)(C)c1cc(/C=C/c2cccs2)cc(C(C)(C)C)c1O`, the values for the IC50 (in test [1]; against Cyclooxygenase [2]) were 1.2 µM and 0.034 µM, respectively.
Turning to `CCCOc1ccc(/C=C/c2cc(C)c(O)c(C)c2)cc1`, the IC50 was below 1 µM in test [1] and 0.19 µM on Cyclooxygenase [2]. Also, the inhibition was 27% in test [7] and 90% in test [6].
In the same order, the values of `Cc1cc(/C=C/c2ccccn2)cc(C)c1O` are below 1 µM, 2.5 µM, 29% and 82%.
For `COc1ccc(/C=C/c2cc(C(C)C)c(O)c(C(C)C)c2)cc1`, the results for the IC50 (in test [1]; at Cyclooxygenase [2]) were below 1 µM and below 10 µM, respectively. The inhibition in test [7] amounted to 13%; in test [6], 71%; in test [4] it was 84%; against Cyclooxygenase [5], 18%.
As for `Cc1cc(CCc2ccc(F)cc2)cc(C)c1O`, the IC50 was above 1 µM in test [1] and 0.3 µM on Cyclooxygenase [2]. Moreover, the inhibition in test [3] came to 44%.
For `Cc1ccc(/C=C/c2cc(C(C)(C)C)c(O)c(C(C)(C)C)c2)cc1` the same measures were above 1 µM, 10 µM and 0%.
